Assay results published in ChEMBL document CHEMBL2029240 (ACS Med Chem Lett, 2011).
Blank lines part the entries; values can stand above or below the compound they belong to. Active and inactive are the calls of the source. No cut-off for these calls is given here.

Key:
[1] = target: T1, C-C chemokine receptor type 2 (Homo sapiens, UniProt P41597)
[2] = target: T1, C-C chemokine receptor type 2; test: Antagonist activity at CCR2 receptor in human whole blood assessed as inhibition of alexa-tagged MCP-induced effect 30 mins by flow cytometry; format: functional, tissue-based
[3] = target: T2, Voltage-gated inwardly rectifying potassium channel KCNH2 (Homo sapiens, UniProt Q12809); test: Displacement of [3H]dofetilide from human ERG
[4] = AUC in dog at 10 mg/kg, po; format: ADME, organism-based, Canis lupus familiaris; design: dose 10 mg/kg, route oral; settings: plasma
Rattus norvegicus [5] = test: Clearance in rat at 2 mg/kg, iv; format: ADME, organism-based; design: dose 2 mg/kg, route intravenous; settings: in vivo
Procedure, shortened: (§1)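 Rats were dosed iv at 2 mg/kg and orally at 10 mg/kg. Plasma PK parameters derived: CL (L/h/kg), Vss (L/kg), t1/2 (h), Cmax (nM), Tmax (h), AUC (nM h) and oral F%.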

Cytochrome P450 2D6 = Cytochrome P450 2D6 (Homo sapiens, UniProt P10635); test: Inhibition of CYP2D6; format: ADME
[6] = target: T2, Voltage-gated inwardly rectifying potassium channel KCNH2; test: Inhibition of human ERG by patch clamp assay
[7] = Cmax in dog at 10 mg/kg, po; format: ADME, organism-based, Canis lupus familiaris; design: dose 10 mg/kg, route oral; settings: in vivo
[8] = target: T3, C-C chemokine receptor type 2 (Mus musculus, UniProt P51683); test: Antagonist activity at mouse CCR2; format: functional
Procedure, shortened: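 Read-out was antagonism of CCR2-mediated chemotaxis in a mouse chemotaxis assay, with activity reported as IC50.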

[9] = Permeability across human Caco2 cells; format: ADME, cell-based; settings: Caco-2, read-out: permeability
[10] = Drug metabolism in human S9 fraction assessed as glutathione adduct formation in the absence of NADPH; format: ADME, subcellular
Procedure, shortened: (§2)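 Test agent incubated with human liver S9 fraction plus glutathione as cofactor, run both with and without NADPH. Read-out was detection of glutathione adducts.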

[11] = Induction of Cytochrome P450 up to 30 uM; format: ADME
[12] = Half life in dog at 2 mg/kg, iv; format: ADME, organism-based, Canis lupus familiaris; design: dose 2 mg/kg, route intravenous; settings: in vivo
Cytochrome P450 2C9 = Cytochrome P450 2C9 (Homo sapiens, UniProt P11712); test: Inhibition of CYP2C9; format: ADME
[13] = Oral bioavailability in dog at 10 mg/kg; format: ADME, organism-based, Canis lupus familiaris; settings: in vivo
[14] = target: T3, C-C chemokine receptor type 2; test: Binding affinity to mouse CCR2
Procedure, shortened: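 Mouse CCR2 binding assay, with affinity reported as IC50.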

[15] = Half life in dog at 10 mg/kg, po; format: ADME, organism-based, Canis lupus familiaris; design: dose 10 mg/kg, route oral; settings: in vivo
[16] = Cmax in rat at 10 mg/kg, po; format: ADME, organism-based; design: dose 10 mg/kg, route oral; settings: in vivo
Procedure, shortened: as §1

[17] = target: C-C chemokine receptor type 5 (Homo sapiens) (UniProt P51681); test: Inhibition of CCR5 at 1 uM
Procedure, shortened: (§3)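 Single-concentration screen at 1 μM against a broad panel of more than 50 targets (ion channels, transporters, chemokine receptors, other GPCRs), scored for significant inhibition.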

[18] = Fraction unbound in human serum; format: ADME, cell-free
[19] = target: T4, C-C chemokine receptor type 3 (Homo sapiens) (UniProt P51677); test: Inhibition of CCR3 at 1 uM
T4 sequence (whole entry): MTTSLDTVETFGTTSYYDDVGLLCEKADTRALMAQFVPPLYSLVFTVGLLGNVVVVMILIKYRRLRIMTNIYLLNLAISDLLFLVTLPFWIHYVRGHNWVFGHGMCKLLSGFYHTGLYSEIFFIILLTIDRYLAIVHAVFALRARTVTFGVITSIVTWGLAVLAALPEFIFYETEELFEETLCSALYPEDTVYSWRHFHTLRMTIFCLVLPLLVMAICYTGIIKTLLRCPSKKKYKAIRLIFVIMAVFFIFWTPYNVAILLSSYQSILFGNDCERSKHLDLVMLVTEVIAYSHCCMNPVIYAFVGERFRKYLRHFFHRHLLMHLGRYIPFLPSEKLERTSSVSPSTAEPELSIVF
Procedure, shortened: as §3

[20] = target: T5, C-X-C chemokine receptor type 5 (Homo sapiens) (UniProt P32302); test: Inhibition of CXCR5 at 1 uM
T5 sequence (whole entry): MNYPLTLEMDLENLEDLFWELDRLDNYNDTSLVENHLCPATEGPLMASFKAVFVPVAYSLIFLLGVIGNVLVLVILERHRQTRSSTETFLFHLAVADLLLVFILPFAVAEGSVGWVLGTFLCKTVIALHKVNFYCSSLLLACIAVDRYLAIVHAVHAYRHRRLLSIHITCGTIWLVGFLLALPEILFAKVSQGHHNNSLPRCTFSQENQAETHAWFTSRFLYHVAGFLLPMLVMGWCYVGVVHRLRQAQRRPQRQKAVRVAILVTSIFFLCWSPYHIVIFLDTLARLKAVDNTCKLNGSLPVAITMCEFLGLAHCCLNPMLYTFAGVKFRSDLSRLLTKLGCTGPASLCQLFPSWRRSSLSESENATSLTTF
Procedure, shortened: as §3

hERG (KCNH2) = hERG (KCNH2) (Homo sapiens, UniProt Q12809); test: Inhibition of human ERG at 10 uM by patch clamp assay
Cytochrome P450 2C19 = Cytochrome P450 2C19 (Homo sapiens, UniProt P33261); test: Inhibition of CYP2C19; format: ADME
[21] = Clearance in dog at 2 mg/kg, iv; format: ADME, organism-based, Canis lupus familiaris; design: dose 2 mg/kg, route intravenous; settings: in vivo
[22] = Volume of distribution at steady state in dog at 2 mg/kg, iv; format: ADME, organism-based, Canis lupus familiaris; design: dose 2 mg/kg, route intravenous; settings: in vivo, read-out: Vdss
[23] = target: T6, C-C chemokine receptor type 2 (Rattus norvegicus, UniProt O55193); test: Antagonist activity at rat CCR2; format: functional
T6 sequence (O55193 whole entry): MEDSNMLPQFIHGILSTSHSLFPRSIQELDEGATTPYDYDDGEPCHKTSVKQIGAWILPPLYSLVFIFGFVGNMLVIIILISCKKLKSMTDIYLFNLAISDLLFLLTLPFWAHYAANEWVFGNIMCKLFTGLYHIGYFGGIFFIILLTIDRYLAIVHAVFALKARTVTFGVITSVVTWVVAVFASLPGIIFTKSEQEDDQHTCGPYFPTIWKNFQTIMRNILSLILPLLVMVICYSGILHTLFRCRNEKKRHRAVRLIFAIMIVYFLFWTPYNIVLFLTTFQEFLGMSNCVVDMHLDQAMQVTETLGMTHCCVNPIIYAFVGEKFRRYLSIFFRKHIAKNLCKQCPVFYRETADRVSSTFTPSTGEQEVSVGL

[24] = Drug metabolism in human S9 fraction assessed as glutathione adduct formation in the presence of NADPH; format: ADME, subcellular
Procedure, shortened: as §2

[25] = target: T7, C-X-C chemokine receptor type 3 (Homo sapiens) (UniProt P49682); test: Inhibition of CXCR3 at 1 uM
T7 sequence (whole entry): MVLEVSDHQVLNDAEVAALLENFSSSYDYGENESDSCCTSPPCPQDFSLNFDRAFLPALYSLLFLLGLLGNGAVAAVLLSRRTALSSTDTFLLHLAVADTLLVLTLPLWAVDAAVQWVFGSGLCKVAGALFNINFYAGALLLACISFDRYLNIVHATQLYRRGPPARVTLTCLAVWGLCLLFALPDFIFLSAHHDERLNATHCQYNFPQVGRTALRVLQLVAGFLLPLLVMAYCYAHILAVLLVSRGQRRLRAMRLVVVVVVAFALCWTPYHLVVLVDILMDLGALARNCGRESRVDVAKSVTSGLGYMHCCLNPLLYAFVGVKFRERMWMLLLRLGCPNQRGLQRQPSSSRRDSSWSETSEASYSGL
Procedure, shortened: as §3

[26] = target: T8, C-C chemokine receptor type 1 (Homo sapiens) (UniProt P32246); test: Inhibition of CCR1 at 1 uM
T8 sequence (whole entry): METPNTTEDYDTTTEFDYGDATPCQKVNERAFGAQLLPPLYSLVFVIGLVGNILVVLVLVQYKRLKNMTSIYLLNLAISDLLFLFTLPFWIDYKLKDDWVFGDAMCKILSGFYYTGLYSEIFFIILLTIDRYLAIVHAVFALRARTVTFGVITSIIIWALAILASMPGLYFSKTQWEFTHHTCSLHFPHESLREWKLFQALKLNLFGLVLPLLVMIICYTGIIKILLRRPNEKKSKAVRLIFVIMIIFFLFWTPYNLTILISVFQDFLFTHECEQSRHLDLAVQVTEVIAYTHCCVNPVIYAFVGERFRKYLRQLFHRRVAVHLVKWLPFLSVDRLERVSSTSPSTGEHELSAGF
Procedure, shortened: as §3

Rattus norvegicus [27] = test: Half life in rat at 2 mg/kg, iv; format: ADME, organism-based; design: dose 2 mg/kg, route intravenous; settings: in vivo
Procedure, shortened: as §1

[28] = target: T6, C-C chemokine receptor type 2; test: Binding affinity to rat CCR2
[29] = Half life in rat at 10 mg/kg, po; format: ADME, organism-based; design: dose 10 mg/kg, route oral; settings: in vivo
Procedure, shortened: as §1

Rattus norvegicus [30] = test: Oral bioavailability in rat at 10 mg/kg; format: ADME, organism-based; settings: in vivo
Procedure, shortened: as §1

[31] = Tmax in rat at 10 mg/kg, po; format: ADME, organism-based; design: dose 10 mg/kg, route oral; settings: in vivo
Procedure, shortened: as §1

[32] = Half life in human liver microsomes; format: ADME, Microsome
[33] = Tmax in dog at 10 mg/kg, po; format: ADME, organism-based, Canis lupus familiaris; design: dose 10 mg/kg, route oral; settings: in vivo
Cytochrome P450 1A2 = target: T9, Cytochrome P450 1A2 (Homo sapiens, UniProt P05177); test: Inhibition of CYP1A2; format: ADME
T9 sequence (P05177 whole entry): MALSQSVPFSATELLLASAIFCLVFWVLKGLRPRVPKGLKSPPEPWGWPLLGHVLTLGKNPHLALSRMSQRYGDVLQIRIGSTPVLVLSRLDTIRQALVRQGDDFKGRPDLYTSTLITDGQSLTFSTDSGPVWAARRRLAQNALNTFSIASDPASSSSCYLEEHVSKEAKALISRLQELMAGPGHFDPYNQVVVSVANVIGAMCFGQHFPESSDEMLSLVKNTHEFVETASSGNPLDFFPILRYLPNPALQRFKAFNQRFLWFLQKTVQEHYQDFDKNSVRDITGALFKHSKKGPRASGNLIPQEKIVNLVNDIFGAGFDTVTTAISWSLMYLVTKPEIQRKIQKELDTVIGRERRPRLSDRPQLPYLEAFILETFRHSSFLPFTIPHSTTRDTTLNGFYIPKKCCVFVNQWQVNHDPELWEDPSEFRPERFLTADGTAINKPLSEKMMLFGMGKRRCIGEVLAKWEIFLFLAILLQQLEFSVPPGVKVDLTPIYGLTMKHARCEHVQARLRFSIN

Rattus norvegicus [34] = test: AUC in rat at 10 mg/kg, po; format: ADME, organism-based, Plasma; design: dose 10 mg/kg, route oral; settings: in vivo
Procedure, shortened: as §1

T1 sequence (P41597 whole entry): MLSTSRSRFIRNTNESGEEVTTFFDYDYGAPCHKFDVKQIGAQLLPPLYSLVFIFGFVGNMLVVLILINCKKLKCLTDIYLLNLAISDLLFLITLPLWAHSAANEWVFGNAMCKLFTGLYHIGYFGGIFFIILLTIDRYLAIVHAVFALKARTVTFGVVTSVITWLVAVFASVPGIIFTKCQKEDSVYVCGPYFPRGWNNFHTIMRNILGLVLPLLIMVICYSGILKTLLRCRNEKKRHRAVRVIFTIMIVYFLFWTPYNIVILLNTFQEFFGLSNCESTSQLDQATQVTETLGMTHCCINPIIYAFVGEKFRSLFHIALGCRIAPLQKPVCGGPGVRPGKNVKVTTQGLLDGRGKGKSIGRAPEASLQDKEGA
T2 sequence (Q12809 whole entry): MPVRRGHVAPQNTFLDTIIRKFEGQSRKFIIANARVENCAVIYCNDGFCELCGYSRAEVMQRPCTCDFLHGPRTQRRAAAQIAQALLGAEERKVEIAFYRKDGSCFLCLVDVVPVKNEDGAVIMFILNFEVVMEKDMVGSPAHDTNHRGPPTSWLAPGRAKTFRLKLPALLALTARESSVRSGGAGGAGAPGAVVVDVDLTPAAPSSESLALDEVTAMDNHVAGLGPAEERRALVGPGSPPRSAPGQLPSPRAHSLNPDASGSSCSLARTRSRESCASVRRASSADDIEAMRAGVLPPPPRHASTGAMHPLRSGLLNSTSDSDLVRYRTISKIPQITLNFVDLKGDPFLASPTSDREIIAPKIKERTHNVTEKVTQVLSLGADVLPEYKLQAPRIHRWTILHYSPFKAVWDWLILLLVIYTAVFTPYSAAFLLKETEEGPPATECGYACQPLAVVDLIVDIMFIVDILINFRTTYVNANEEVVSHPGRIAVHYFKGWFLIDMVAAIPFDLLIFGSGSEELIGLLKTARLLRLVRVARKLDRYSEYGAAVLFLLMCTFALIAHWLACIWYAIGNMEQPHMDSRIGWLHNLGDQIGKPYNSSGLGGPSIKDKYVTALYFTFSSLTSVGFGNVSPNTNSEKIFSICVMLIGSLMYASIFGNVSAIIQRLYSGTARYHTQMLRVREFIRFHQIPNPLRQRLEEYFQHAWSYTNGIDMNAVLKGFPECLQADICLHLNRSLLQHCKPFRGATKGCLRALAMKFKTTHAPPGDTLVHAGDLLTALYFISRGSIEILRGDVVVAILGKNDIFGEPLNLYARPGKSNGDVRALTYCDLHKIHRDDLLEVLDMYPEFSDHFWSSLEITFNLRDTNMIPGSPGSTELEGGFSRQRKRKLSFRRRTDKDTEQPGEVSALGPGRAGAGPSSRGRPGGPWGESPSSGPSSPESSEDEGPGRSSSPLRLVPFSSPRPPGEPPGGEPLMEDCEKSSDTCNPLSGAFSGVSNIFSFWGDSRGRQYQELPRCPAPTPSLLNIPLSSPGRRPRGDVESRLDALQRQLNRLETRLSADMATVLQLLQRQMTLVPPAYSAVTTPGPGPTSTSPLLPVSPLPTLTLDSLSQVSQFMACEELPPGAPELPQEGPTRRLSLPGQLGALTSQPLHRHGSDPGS
T3 sequence (P51683 whole entry): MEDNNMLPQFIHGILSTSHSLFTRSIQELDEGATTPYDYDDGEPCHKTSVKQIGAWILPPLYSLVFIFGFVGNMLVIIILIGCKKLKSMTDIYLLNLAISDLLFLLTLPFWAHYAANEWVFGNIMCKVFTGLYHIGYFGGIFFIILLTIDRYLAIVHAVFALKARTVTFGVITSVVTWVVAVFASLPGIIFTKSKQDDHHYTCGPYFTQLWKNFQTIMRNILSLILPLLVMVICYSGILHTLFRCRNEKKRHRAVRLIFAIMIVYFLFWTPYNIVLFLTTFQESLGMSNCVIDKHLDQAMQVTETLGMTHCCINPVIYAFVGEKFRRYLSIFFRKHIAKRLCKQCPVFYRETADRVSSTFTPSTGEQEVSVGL
Chain of C-C chemokine receptor type 5 (Homo sapiens) (P51681 whole entry, looked up): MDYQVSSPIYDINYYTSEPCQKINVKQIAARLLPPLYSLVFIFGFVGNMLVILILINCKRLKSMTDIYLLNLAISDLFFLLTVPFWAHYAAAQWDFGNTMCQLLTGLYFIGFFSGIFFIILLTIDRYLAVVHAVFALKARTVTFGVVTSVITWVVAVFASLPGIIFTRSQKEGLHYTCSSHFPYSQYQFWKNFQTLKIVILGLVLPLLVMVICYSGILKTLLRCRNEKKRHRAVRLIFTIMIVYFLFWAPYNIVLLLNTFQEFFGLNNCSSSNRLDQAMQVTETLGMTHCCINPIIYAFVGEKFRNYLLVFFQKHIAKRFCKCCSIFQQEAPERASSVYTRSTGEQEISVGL
Chain of Cytochrome P450 2C9 (P11712 whole entry): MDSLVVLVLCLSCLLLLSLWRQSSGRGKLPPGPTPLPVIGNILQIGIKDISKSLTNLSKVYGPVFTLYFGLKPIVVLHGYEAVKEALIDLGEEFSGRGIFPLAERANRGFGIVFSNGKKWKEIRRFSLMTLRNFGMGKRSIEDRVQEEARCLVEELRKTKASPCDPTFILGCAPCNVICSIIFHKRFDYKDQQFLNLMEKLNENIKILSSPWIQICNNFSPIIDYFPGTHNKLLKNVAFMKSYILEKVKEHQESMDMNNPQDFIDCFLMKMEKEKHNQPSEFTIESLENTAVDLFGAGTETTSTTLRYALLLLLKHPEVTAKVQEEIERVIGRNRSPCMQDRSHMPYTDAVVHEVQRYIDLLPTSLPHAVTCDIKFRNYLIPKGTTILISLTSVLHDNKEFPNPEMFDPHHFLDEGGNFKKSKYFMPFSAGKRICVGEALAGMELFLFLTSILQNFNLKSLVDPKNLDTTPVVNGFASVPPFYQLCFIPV
Chain of Cytochrome P450 2C19 (P33261 whole entry): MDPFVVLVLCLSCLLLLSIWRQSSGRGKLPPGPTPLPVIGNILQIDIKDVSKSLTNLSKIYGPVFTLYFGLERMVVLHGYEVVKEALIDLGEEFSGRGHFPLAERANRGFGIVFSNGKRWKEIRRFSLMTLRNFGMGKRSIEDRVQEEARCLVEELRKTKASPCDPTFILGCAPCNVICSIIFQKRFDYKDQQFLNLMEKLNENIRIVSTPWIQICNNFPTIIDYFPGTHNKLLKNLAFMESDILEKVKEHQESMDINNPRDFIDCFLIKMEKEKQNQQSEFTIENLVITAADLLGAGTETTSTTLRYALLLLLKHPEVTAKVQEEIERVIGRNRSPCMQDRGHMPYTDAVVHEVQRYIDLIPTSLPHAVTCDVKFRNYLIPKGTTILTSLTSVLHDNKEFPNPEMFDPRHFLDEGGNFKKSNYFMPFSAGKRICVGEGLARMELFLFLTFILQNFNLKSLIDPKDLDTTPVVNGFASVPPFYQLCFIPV
Chain of hERG (KCNH2) (Q12809 whole entry): as the sequence (Q12809 whole entry) above
Chain of Cytochrome P450 2D6 (P10635 whole entry): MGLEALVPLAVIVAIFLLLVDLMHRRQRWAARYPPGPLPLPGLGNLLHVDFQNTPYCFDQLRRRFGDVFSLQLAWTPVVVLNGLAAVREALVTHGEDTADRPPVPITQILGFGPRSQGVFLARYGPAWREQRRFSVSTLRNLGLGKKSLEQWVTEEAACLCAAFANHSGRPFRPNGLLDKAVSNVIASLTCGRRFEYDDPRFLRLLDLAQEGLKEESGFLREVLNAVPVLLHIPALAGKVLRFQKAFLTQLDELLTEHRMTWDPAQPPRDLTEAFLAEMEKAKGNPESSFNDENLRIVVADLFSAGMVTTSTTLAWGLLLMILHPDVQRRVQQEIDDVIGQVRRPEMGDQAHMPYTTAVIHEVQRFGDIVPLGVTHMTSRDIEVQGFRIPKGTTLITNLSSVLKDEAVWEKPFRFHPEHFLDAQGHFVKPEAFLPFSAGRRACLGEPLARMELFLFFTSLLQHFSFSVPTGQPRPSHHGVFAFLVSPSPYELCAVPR

SMILES: N#Cc1ccnc(N2CCC(C(=O)N3CC[C@H](N[C@H]4CC[C@@](O)(c5ccc(-c6ncccn6)cn5)CC4)C3)CC2)c1
- IC50 [1]: 11 nM
- IC50 [2]: 33 nM

SMILES: O=C(NCC(=O)N1CC[C@H](N[C@H]2CC[C@@](O)(c3ccc(-c4ncccn4)cn3)CC2)C1)c1cccc(C(F)(F)F)c1 [PF-4136309]
- AUC [4]: 35.6 µM·h
- CL (Rattus norvegicus [5]): 23.5 mL/min/kg
- IC50 (Cytochrome P450 2D6): > 30000 nM
- IC50 [6]: 20000 nM
- Cmax [7]: 20 µM
- IC50 [8]: 16 nM
- Papp [9]: 3.1 ×10⁻⁶ cm/s
- Drug metabolism [10]: Not Active
- Activity [11]: Not Active
- half-life [12]: 2.4 h
- IC50 (Cytochrome P450 2C9): > 30000 nM
- bioavailability [13]: 78%
- IC50 [14]: 17 nM
- half-life [15]: 3.2 h
- Cmax [16]: 0.61 µM
- inhibition [17]: inactive
- fraction unbound [18]: 0.23
- inhibition [19]: inactive
- inhibition [20]: inactive
- inhibition at 10 µM (hERG (KCNH2)): 35%
- IC50 (Cytochrome P450 2C19): > 30000 nM
- clearance [21]: 7.67 mL/min/kg
- Vd [22]: 0.62 L/kg
- IC50 [23]: 2.8 nM
- Drug metabolism [24]: Not Active
- inhibition [25]: inactive
- inhibition [26]: inactive
- t1/2 (Rattus norvegicus [27]): 2.5 h
- IC50 [28]: 13 nM
- IC50 [3]: > 30000 nM
- half-life [29]: 2.5 h
- F (Rattus norvegicus [30]): 78%
- Tmax [31]: 1.2 h
- half-life [32]: 1.48 h
- Tmax [33]: 0.25 h
- IC50 (Cytochrome P450 1A2): > 30000 nM
- AUC (Rattus norvegicus [34]): 2.723 µM·h

More lines, main results first:

- IC50 [1]: 5.4 nM
- IC50 [2]: 29 nM
SMILES: O=C(C1CCN(c2nccc(C(F)(F)F)n2)CC1)N1CC[C@H](N[C@H]2CC[C@@](O)(c3ccc(-c4ncccn4)cn3)CC2)C1

- IC50 [1]: 10 nM
- IC50 [2]: 40 nM
SMILES: O=C(C1CCN(c2cc(C(F)(F)F)ncn2)CC1)N1CC[C@H](N[C@H]2CC[C@@](O)(c3ccc(-c4ncccn4)cn3)CC2)C1
- IC50 [3]: > 30000 nM

- IC50 [1]: 3.3 nM
- IC50 [2]: 33 nM
SMILES: O=C(N1CC[C@H](N[C@H]2CC[C@@](O)(c3ccc(-c4ncccn4)cn3)CC2)C1)C1(O)CCN(c2cc(C(F)(F)F)ccn2)CC1
- IC50 [3]: > 30000 nM
